Results as given in ChEMBL document CHEMBL1144684, “Evaluation of a series of naphthamides as potent, orally active vascular endothelial growth factor receptor-2 tyrosine kinase inhibitors” (J Med Chem, 2008).
The source made the active and inactive calls. The rule behind the calls is not given here.

Columns and labels:
HUVEC [1] = test: Selectivity of IC50 for VEGF-induced proliferation over IC50 for bFGF-induced proliferation of HUVEC; format: functional, Homo sapiens
Summary of the method: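 HUVECs were seeded at 3000 cells/well in DMEM/10% FBS with pen/strep and cultured for 22 h. They were preincubated 2 h with serially diluted compound, then stimulated with 50 ng/mL VEGF or 20 ng/mL bFGF for 72 h at 37 °C, 5% CO2. Cells were washed, frozen at -70 °C and stained with CyQuant. IC50s came from a four-parameter logistic fit, averaged over ≥2 experiments; the VEGF IC50 was compared against the bFGF IC50.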

[2] = Intrinsic clearance in rat liver microsomes at 1 uM; format: ADME, Microsome; conditions: read-out: Stability
Summary of the method: (§1)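 Human or rat liver microsomes (0.25 mg protein/mL) with 1 mM NADPH, 2 mM MgCl2 in 50 mM potassium phosphate pH 7.4 at 37 °C; compound 1 µM final. Sampled 0–40 min into acetonitrile, LC-MS/MS; ln % remaining vs time slope gives T1/2; CLint = (0.693/T1/2)/0.25 mg/mL.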

[3] = Intrinsic clearance in human liver microsomes at 1 uM; format: ADME, Microsome; conditions: read-out: Stability; summary of the method: as §1
[4] = Clearance in Sprague-Dawley rat at 1 mg/kg, iv; format: ADME, organism-based; parameters: dose 1 mg/kg, route intravenous; conditions: in vivo
Summary of the method: (§2)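 Male Sprague–Dawley rats dosed iv via femoral vein as DMSO solution (1 or 0.5 mg/kg) or po by gavage as OraPlus suspension (pH 2.0–2.2 with methanesulfonic acid; 10 or 2 mg/kg). Serial jugular blood over 12–24 h; plasma acetonitrile precipitation, LC-MS/MS (MRM) with internal standard; noncompartmental parameters.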

Liver microsomes [5] = test: Metabolic stability assessed as covalent binding in absence of NADPH in rat liver microsomes at 10 uM after 1 hr; format: ADME, Microsome
Summary of the method: (§3)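 14C-labelled compound at 10 µM with human or rat liver microsomes (1 mg/mL) in 0.1 M potassium phosphate pH 7.4, with or without 1 mM NADPH and 1 mM glutathione, 60 min; quenched with ice-cold acetonitrile. Pellet washed with 80% methanol and ethanol/ether, solubilized, protein by BCA, radioactivity by scintillation counting.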

Liver microsomes [6] = test: Metabolic stability assessed as covalent binding in presence of NADPH and GSH in rat liver microsomes at 10 uM after 1 hr; format: ADME, Microsome; summary of the method: as §3
[7] = Volume of distribution at steady state in Sprague-Dawley rat at 1 mg/kg, iv; format: ADME, organism-based; parameters: dose 1 mg/kg, route intravenous; conditions: in vivo, read-out: Vdss
Summary of the method: (§4)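 Male Sprague–Dawley rats given 1 mg/kg iv via femoral vein as DMSO solution or 10 mg/kg by oral gavage as OraPlus suspension, pH adjusted to 2.0–2.2 with methanesulfonic acid. Serial jugular blood over 12–24 h; plasma protein-precipitated with acetonitrile, quantified by LC-MS/MS (MRM) with internal standard; noncompartmental parameters.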

[8] = Half life in Sprague-Dawley rat at 1 mg/kg, iv; format: ADME, organism-based; parameters: dose 1 mg/kg, route intravenous; conditions: in vivo; summary of the method: as §2
[9] = AUC (0 to infinity) in Sprague-Dawley rat at 2 mg/kg, po; format: ADME, organism-based; parameters: time infinity, dose 2 mg/kg, route oral; conditions: plasma; summary of the method: as §2
[10] = Cmax in Sprague-Dawley rat at 2 mg/kg, po; format: ADME, organism-based; parameters: dose 2 mg/kg, route oral; conditions: in vivo; summary of the method: as §2
[11] = Tmax in Sprague-Dawley rat at 2 mg/kg, po; format: ADME, organism-based; parameters: dose 2 mg/kg, route oral; conditions: in vivo
Summary of the method: (§5)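 Male Sprague–Dawley rats dosed iv at 0.5 mg/kg as DMSO solution or po at 2 mg/kg as suspension in 100% OraPlus. Serial jugular blood, plasma LC-MS/MS quantitation, noncompartmental analysis.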

[12] = Oral bioavailability in Sprague-Dawley rat at 2 mg/kg; format: ADME, organism-based; conditions: in vivo; summary of the method: as §5
[13] = Aqueous solubility in 0.01 N Hcl; format: physicochemical
[14] = target: Vascular endothelial growth factor receptor 1 (Homo sapiens, UniProt P17948); test: Inhibition of human VEGFR1
[15] = target: Vascular endothelial growth factor receptor 3 (Homo sapiens) (UniProt P35916); test: Inhibition of human VEGFR3
[16] = target: Platelet-derived growth factor receptor alpha (Homo sapiens) (UniProt P16234); test: Inhibition of PDGFRalpha
Chain of Platelet-derived growth factor receptor alpha (Homo sapiens) (P16234 whole entry): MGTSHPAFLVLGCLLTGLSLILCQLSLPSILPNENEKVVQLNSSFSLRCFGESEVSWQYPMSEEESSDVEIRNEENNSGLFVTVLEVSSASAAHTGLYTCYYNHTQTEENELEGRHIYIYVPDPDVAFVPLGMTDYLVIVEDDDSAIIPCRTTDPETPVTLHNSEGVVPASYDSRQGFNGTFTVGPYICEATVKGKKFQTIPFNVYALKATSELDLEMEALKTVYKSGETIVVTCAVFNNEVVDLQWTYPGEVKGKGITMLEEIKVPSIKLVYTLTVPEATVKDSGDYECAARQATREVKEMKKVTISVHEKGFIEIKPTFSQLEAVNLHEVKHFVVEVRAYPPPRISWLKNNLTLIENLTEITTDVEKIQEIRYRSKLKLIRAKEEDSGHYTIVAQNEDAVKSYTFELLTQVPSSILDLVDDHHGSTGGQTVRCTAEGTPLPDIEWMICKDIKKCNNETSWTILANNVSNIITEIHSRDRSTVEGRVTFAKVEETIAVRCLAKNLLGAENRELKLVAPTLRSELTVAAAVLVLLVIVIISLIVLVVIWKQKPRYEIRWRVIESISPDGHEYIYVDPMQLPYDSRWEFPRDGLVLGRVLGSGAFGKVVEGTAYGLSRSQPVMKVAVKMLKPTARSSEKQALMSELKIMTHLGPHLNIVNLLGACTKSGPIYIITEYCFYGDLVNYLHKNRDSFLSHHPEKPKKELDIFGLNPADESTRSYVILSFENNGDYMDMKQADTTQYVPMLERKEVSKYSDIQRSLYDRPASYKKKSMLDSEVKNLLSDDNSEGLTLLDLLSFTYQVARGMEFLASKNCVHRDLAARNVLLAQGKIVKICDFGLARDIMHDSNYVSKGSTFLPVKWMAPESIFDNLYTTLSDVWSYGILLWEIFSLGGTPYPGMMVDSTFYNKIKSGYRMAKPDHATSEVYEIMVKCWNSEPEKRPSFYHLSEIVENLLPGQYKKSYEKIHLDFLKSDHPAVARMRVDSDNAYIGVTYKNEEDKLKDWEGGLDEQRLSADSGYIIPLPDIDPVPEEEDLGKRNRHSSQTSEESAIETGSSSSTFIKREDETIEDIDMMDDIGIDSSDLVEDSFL

[17] = target: Mast/stem cell growth factor receptor Kit (Homo sapiens) (UniProt P10721); test: Inhibition of c-Kit
Chain of Mast/stem cell growth factor receptor Kit (Homo sapiens) (P10721 whole entry): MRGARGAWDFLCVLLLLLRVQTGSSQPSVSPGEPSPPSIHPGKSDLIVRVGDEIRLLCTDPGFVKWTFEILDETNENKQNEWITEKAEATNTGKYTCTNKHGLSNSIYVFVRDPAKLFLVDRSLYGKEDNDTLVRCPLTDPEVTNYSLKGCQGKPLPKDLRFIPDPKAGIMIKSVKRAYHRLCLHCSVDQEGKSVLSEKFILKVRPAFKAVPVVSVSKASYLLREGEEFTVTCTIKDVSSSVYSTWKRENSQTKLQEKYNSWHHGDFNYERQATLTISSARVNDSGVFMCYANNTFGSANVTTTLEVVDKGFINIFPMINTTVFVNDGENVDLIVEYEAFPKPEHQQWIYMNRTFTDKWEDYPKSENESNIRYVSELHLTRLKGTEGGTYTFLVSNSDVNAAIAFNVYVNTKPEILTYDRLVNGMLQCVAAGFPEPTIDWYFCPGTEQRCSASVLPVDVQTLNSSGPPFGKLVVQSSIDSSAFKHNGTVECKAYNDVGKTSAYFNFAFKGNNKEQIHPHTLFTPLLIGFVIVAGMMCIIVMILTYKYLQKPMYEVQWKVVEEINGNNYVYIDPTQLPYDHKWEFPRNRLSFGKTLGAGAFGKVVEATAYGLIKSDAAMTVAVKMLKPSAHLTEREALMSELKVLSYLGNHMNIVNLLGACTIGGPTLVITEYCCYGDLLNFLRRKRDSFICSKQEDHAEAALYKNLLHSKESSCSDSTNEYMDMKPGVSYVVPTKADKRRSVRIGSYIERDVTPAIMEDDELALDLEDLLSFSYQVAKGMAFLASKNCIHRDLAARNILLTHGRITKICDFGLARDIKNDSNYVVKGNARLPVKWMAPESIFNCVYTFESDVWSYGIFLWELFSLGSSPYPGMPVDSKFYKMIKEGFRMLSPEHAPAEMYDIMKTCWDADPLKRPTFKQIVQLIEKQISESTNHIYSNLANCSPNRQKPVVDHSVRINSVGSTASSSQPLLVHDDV

[18] = target: Macrophage colony-stimulating factor 1 receptor (Homo sapiens) (UniProt P07333); test: Inhibition of c-fms
[19] = target: Tyrosine-protein kinase Lyn (Homo sapiens, UniProt P07948); test: Inhibition of Lyn
Chain of Tyrosine-protein kinase Lyn (P07948 whole entry): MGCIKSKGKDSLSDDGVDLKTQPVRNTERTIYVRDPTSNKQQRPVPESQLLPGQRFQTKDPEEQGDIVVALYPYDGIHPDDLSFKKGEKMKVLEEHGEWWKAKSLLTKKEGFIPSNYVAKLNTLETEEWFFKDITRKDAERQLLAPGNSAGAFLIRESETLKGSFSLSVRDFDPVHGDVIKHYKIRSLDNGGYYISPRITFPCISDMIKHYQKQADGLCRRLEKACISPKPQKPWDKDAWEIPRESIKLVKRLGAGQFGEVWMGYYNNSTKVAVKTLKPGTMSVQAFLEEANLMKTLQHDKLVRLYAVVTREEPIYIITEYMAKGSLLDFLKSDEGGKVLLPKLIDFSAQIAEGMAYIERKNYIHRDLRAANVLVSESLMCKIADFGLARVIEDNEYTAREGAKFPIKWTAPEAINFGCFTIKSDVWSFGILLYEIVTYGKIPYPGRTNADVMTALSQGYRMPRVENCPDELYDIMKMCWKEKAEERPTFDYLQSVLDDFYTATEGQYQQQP

Mus musculus [20] = test: Inhibition of VEGF-induced vascular permeability in HEK293 cells expressing mouse recombinant VEGF implanted in CD1 nu/nu mouse assessed as Matrigel plug at 3 mg/kg, po after 6 hrs; format: functional, organism-based; parameters: dose 3 mg/kg
Summary of the method: (§6)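 HEK293 cells expressing murine VEGF (or vector) suspended in Matrigel, injected sc ventrally into CD-1 nu/nu mice. At 24 h, single oral gavage dose as OraPlus suspension; 6 h later Evans blue quantified in 1 cm2 skin over plug; plasma level taken at 6 h; n = 5/group.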

Rattus norvegicus = test: Inhibition of VEGF-induced angiogenesis in VEGF-soaked disk implanted in Sprague-Dawley rat cornea assessed as number of blood vessels intersecting the midpoint between disk and limbus after 7 days; format: functional; conditions: 168 h
[21] = AUC in VEGF-soaked disk implanted in Sprague-Dawley rat; format: ADME, organism-based; conditions: plasma
[22] = Cmax in VEGF-soaked disk implanted in Sprague-Dawley rat; format: ADME, organism-based; conditions: in vivo
Liver microsomes [23] = test: Metabolic stability assessed as covalent binding in presence of NADPH in human liver microsomes at 10 uM after 1 hr; format: ADME, Microsome; summary of the method: as §3
Liver microsomes [24] = test: Metabolic stability assessed as covalent binding in absence of NADPH in human liver microsomes at 10 uM after 1 hr; format: ADME, Microsome; summary of the method: as §3
Liver microsomes [25] = test: Metabolic stability assessed as covalent binding in presence of NADPH and GSH in human liver microsomes at 10 uM after 1 hr; format: ADME, Microsome; summary of the method: as §3
Liver microsomes [26] = test: Metabolic stability assessed as covalent binding in presence of NADPH in rat liver microsomes at 10 uM after 1 hr; format: ADME, Microsome; summary of the method: as §3
Angiopoietin-1 receptor = Angiopoietin-1 receptor (Homo sapiens, UniProt Q02763); test: Inhibition of Tie2
[27] = target: Hepatocyte growth factor receptor (Homo sapiens, UniProt P08581); test: Inhibition of c-Met
Chain of Hepatocyte growth factor receptor (P08581 whole entry): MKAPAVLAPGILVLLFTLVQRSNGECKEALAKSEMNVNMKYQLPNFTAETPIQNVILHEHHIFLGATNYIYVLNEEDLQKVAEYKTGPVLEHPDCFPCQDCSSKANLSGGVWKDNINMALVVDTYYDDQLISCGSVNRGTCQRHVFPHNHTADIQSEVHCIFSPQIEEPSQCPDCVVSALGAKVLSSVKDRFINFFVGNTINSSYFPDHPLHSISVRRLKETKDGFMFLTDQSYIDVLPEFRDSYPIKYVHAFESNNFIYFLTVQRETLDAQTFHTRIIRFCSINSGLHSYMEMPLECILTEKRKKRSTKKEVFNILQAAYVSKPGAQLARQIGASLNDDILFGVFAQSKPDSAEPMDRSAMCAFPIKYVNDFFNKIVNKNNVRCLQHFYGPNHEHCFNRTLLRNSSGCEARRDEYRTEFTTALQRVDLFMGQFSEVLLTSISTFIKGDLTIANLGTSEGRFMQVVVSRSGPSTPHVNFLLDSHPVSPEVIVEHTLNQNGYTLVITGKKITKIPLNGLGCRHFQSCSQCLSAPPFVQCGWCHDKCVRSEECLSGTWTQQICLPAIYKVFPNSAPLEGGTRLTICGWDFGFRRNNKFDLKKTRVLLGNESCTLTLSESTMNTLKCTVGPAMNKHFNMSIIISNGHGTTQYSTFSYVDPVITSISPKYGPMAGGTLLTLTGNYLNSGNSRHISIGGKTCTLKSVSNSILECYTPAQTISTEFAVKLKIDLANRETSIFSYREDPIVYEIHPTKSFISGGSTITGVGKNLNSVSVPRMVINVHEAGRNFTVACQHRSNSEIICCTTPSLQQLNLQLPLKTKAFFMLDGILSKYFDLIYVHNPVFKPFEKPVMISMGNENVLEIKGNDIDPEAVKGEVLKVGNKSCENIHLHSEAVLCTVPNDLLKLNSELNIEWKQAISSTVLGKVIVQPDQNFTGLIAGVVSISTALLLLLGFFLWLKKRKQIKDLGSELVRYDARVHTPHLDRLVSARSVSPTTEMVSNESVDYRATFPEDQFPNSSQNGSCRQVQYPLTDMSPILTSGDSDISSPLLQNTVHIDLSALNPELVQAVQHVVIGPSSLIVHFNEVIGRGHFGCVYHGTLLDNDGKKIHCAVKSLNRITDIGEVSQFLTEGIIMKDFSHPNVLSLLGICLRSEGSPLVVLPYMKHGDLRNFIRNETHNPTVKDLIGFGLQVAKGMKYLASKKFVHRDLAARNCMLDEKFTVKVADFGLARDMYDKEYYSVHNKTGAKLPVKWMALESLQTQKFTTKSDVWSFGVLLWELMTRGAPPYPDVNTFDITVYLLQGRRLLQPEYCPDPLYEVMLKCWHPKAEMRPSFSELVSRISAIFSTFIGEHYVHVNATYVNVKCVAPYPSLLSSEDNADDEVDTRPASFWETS

[28] = target: Tyrosine-protein kinase Lck (Homo sapiens, UniProt P06239); test: Inhibition of Lck
Chain of Tyrosine-protein kinase Lck (P06239 whole entry): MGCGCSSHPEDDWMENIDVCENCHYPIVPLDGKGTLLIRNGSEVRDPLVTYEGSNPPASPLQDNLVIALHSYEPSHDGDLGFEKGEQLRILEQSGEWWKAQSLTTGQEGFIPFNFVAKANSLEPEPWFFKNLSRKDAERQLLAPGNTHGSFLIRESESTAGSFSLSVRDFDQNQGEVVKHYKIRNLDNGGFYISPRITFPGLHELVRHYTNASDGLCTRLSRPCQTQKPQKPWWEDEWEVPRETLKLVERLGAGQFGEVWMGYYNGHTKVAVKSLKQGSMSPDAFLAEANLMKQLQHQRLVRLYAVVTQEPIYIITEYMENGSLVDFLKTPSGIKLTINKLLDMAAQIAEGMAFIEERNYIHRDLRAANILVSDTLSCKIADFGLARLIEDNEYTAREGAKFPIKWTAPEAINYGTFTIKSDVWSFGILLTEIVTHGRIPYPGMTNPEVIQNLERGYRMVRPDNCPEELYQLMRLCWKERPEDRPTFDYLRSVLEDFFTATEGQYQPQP

Aurora kinase A = target: T1, Aurora kinase A (Homo sapiens, UniProt O14965); test: Inhibition of Aurora A
T1 sequence (O14965 whole entry): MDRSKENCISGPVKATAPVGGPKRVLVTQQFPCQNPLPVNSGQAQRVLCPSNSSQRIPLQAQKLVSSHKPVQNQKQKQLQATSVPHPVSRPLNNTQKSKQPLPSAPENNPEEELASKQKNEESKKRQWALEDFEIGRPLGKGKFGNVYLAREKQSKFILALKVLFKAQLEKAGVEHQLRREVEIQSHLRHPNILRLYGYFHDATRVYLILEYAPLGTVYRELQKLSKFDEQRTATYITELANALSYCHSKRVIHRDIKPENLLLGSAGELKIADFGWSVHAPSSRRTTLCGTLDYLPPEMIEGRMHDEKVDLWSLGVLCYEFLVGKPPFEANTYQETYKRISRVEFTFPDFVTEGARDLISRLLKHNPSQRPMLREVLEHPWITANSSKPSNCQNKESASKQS

Aurora kinase B = Aurora kinase B (Homo sapiens, UniProt Q96GD4); test: Inhibition of Aurora B
Chain of Aurora kinase B (Q96GD4 whole entry): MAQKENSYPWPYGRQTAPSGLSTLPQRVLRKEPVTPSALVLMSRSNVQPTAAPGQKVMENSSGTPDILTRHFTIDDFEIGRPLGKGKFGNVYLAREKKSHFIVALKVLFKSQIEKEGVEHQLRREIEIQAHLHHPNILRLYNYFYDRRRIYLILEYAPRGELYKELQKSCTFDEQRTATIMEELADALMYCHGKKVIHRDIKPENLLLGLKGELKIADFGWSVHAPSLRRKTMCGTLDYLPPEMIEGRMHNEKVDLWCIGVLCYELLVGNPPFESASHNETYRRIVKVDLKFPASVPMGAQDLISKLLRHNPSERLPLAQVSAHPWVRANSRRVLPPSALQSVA

HUVEC [29] = test: Inhibition of VEGF-induced proliferation of HUVEC; format: functional, cell-based; conditions: Homo sapiens
HUVEC [30] = test: Inhibition of bFGF-induced proliferation of HUVEC; format: functional, cell-based; conditions: Homo sapiens
Summary of the method: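 HUVEC seeded at 3000/well in DMEM with 10% FBS, 22 h; 2 h preincubation with serial compound dilutions, then 50 ng/mL VEGF or 20 ng/mL bFGF for 72 h at 37 °C. Freeze–thaw, CyQuant DNA dye read-out; IC50 by four-parameter logistic fit, averaged over ≥2 experiments.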

[31] = target: Vascular endothelial growth factor receptor 2 (Homo sapiens, UniProt P35968)
[32] = AUC (0 to infinity) in Sprague-Dawley rat at 10 mg/kg, po; format: ADME, organism-based; parameters: dose 10 mg/kg, route oral, time infinity; conditions: plasma; summary of the method: as §2
[33] = Cmax in Sprague-Dawley rat at 10 mg/kg, po; format: ADME, organism-based; parameters: dose 10 mg/kg, route oral; conditions: in vivo; summary of the method: as §2
[34] = Tmax in Sprague-Dawley rat at 10 mg/kg, po; format: ADME, organism-based; parameters: dose 10 mg/kg, route oral; conditions: in vivo; summary of the method: as §4
[35] = Oral bioavailability in Sprague-Dawley rat at 10 mg/kg; format: ADME, organism-based; conditions: in vivo; summary of the method: as §4
[36] = target: Receptor-type tyrosine-protein kinase FLT3 (Homo sapiens) (UniProt P36888); test: Inhibition of Flt3
[37] = target: Tyrosine-protein kinase Fgr (Homo sapiens, UniProt P09769); test: Inhibition of FGR
Mus musculus [38] = test: Inhibition of VEGF-induced vascular permeability in HEK293 cells expressing mouse recombinant VEGF implanted in CD1 nu/nu mouse assessed as Matrigel plug at 10 mg/kg, po after 6 hrs; format: functional, organism-based; parameters: dose 10 mg/kg; summary of the method: as §6
[39] = target: Tyrosine-protein kinase ABL1 (Homo sapiens, UniProt P00519)

Row | Compound | Selectivity ratio (HUVEC [1]) | microsomal CLint at 1 µM [2] | microsomal CLint at 1 µM [3] | clearance [4] | Stability (Liver microsomes [5]) | Stability (Liver microsomes [6]) | Vd [7] | half-life [8] | solubility [13] | Activity [15] | Activity [16] | Activity [17] | Activity [18] | IC50 [19] | ED50 (Rattus norvegicus) | AUC [21] | Cmax [22] | Stability (Liver microsomes [23]) | Stability (Liver microsomes [24]) | Stability (Liver microsomes [25]) | further results
1 | COCCNC(=O)c1cccc2cc(Oc3ccnc4cc(OC)c(OC)cc34)ccc12 | >100 | 48 µL/min/mg | 32 µL/min/mg | 8.87 mL/min/kg | 125 pmol/mg/h | 1.6 pmol/mg/h | 1.13 L/kg | 1.6 h | > 200 µg/mL | Active | Active | Active | Active | 275 nM | 0.04 mg/kg | 0.52 µM·h | 40 nM | 321 pmol/mg/h | 125 pmol/mg/h | 1.6 pmol/mg/h | AUC(0-inf) [9]: 3770 ng·h/mL; Cmax [10]: 543 ng/mL; Tmax [11]: 2 h; bioavailability [12]: 99%; IC50 [14]: 73 nM; Cp (Mus musculus [20]): 0.2 µM; Stability (Liver microsomes [26]): 353 pmol/mg/h; IC50 (Angiopoietin-1 receptor): 25000 nM; IC50 [27]: 20000 nM; IC50 [28]: 1200 nM; IC50 (Aurora kinase A): 7200 nM; IC50 (Aurora kinase B): 130 nM; IC50 (HUVEC [29]): 0.64 nM; IC50 (HUVEC [30]): 1140 nM; IC50 [31]: 12 nM
2 | COc1cc2nccc(Oc3ccc4c(C(=O)NC5CC5)cccc4c3)c2cc1OC | >100 | 21 µL/min/mg | 31 µL/min/mg | 2.18 mL/min/kg | 1.5 pmol/mg/h | 153 pmol/mg/h | 1.04 L/kg | 8.4 h | > 200 µg/mL | Active | Active | Active | Active | 27 nM | 0.01 mg/kg | 0.32 µM·h | 20 nM | 357 pmol/mg/h | 1.5 pmol/mg/h | 153 pmol/mg/h | AUC(0-inf) [32]: 50200 ng·h/mL; Cmax [33]: 6150 ng/mL; Tmax [34]: 2.5 h; bioavailability [35]: 66%; Activity [14]: Active; Activity [36]: inactive; IC50 [37]: 396 nM; Cp (Mus musculus [38]): 1 µM; Stability (Liver microsomes [26]): 60 pmol/mg/h; IC50 (Angiopoietin-1 receptor): 25000 nM; IC50 [27]: 20000 nM; IC50 [28]: 330 nM; IC50 (Aurora kinase A): 2000 nM; IC50 (Aurora kinase B): 118 nM; IC50 (HUVEC [29]): 0.91 nM; IC50 (HUVEC [30]): 170 nM; IC50 [39]: 466 nM
